Results from ChEMBL document CHEMBL5107950, “Structure-based design of haloperidol analogues as inhibitors of acetyltransferase Eis from Mycobacterium tuberculosis to overcome kanamycin resistance” (RSC Med Chem, 2021).
pIC50, pKi: −log10 of the molar value. Converted amounts (≈) assume the structure as drawn. The source made the active and inactive calls. The calls are words filed in the database; no cut-off is given here.

Assays:
[1] = target: T1, N-acetyltransferase Eis (Mycobacterium tuberculosis (strain ATCC 25618 / H37Rv), UniProt P9WFK7); assay: Inhibition of Mycobacterium tuberculosis Eis assessed as Eis-mediated kanamycin acetylation preincubated for 10 mins followed by substrate addition and measured for 2 to 5 mins using acetyl-CoA as substrate in presence of kanamycin by UV-Vis spectroscopy analysis
T1 sequence (P9WFK7 whole entry): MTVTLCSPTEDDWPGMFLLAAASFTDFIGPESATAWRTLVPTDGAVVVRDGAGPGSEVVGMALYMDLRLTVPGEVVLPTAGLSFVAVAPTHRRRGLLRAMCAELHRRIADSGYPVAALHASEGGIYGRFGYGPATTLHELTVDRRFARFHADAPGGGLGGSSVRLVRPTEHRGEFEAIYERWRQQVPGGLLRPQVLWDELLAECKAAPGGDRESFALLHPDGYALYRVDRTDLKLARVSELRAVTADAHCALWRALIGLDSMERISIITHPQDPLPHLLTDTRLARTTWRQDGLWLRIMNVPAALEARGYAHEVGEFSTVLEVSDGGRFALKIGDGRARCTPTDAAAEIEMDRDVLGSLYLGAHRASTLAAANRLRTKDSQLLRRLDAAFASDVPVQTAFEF
In short: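 Recombinant Eis (1 µM) mixed with KAN (400 µM) in 50 mM Tris-HCl pH 8.0 and preincubated 10 min with 5-fold serially diluted inhibitor (10% DMSO in buffer). Reaction started with AcCoA and DTNB (2 mM each, as added). Absorbance read every 30 s for 20 min. Initial rates (first 2-5 min) fitted to Hill plot for IC50. At least triplicate.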

[2] = test system: Mycobacterium tuberculosis; assay: Potentiation of kanamycin-induced antibacterial activity against Mycobacterium tuberculosis H37Rv assessed as kanamycin MIC incubated for 1 day followed by kanamycin addition for 6 days and by Alamar blue assay; assay type: functional; settings: 168 h, time 7 day
In short: (§1)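 Mtb in 7H9 + 10% ADC, 0.05% Tween 80, 0.4% glycerol at 37 °C. Inoculum adjusted to OD600 0.2, diluted 1:25. Cells preincubated 24 h at 37 °C with compound (100 µL of 200 µM solution). KAN then added: H37Rv at 2.5 and 1.25 µg/mL; K204 at 10, 5, 2.5, 1.25 µg/mL. Incubated 6 days, AlamarBlue added, colour read at 24 and 48 h. MIC = lowest KAN with no colour change. At least twice in duplicate.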

[3] = test system: Mycobacterium tuberculosis; assay: Potentiation of kanamycin-induced antibacterial activity against Mycobacterium tuberculosis K204 assessed as kanamycin MIC incubated for 1 day followed by kanamycin addition for 6 days and by Alamar blue assay; assay type: functional; settings: K204, 168 h, time 7 day; in short: as §1
[4] = target: T1, N-acetyltransferase Eis; assay: Competitive inhibition of Mycobacterium tuberculosis Eis assessed as reduction in Eis-mediated kanamycin acetylation preincubated for 10 mins followed by substrate addition and measured for 2 to 5 mins using acetyl-CoA as substrate in presence of kanamycin by Lineweaver-Burk plot analysis
In short: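 Same DTNB-coupled Eis acetylation assay used for IC50, run as Michaelis-Menten kinetics with inhibitor at 0-1 μM. Vmax and Km from these fits used to determine mode of inhibition. Quadruplicate.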

[5] = test system: Mycolicibacterium smegmatis; assay: Antibacterial activity against Mycobacterium smegmatis mc2 155 assessed as inhibition of bacterial growth incubated upto 3 weeks hrs by resazurin dye based double-dilution method; assay type: functional; settings: mc2 155, 504 h
In short: (§2)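 Double-dilution broth MIC. Media: M. smegmatis, Mueller-Hinton; M. abscessus, 7H9 + 0.05% Tween80 + 0.4% glycerol; mc²6230, 7H9 + 0.05% tyloxapol, 0.5% glycerol, 10% OADC, 0.2% casamino acids, 24 µg/mL pantothenate; other mycobacteria, 7H9 + 0.05% Tween80, 0.4% glycerol, 10% ADC. Inoculum from agar set to 0.5 McFarland, then diluted 1:100.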

[6] = test system: Mycobacteroides abscessus; assay: Antibacterial activity against Mycobacterium abscessus ATCC 19977 assessed as inhibition of bacterial growth incubated upto 3 weeks hrs by resazurin dye based double-dilution method; assay type: functional; settings: ATCC 19977, 504 h; in short: as §2
[7] = test system: Mycobacterium intracellulare; assay: Antibacterial activity against Mycobacterium intracellulare ATCC 13950 assessed as inhibition of bacterial growth incubated upto 3 weeks hrs by resazurin dye based double-dilution method; assay type: functional; settings: ATCC 13950, 504 h; in short: as §2
[8] = test system: Mycobacterium avium; assay: Antibacterial activity against Mycobacterium avium ATCC 25921 assessed as inhibition of bacterial growth incubated upto 3 weeks hrs by resazurin dye based double-dilution method; assay type: functional; settings: ATCC 25921, 504 h; in short: as §2
[9] = test system: Mycobacterium tuberculosis; assay: Antibacterial activity against Mycobacterium tuberculosis H37Ra ATCC NRS22 assessed as inhibition of bacterial growth incubated upto 3 weeks hrs by resazurin dye based double-dilution method; assay type: functional; settings: H37Ra ATCC NRS22, 504 h; in short: as §2
[10] = test system: Mycolicibacterium smegmatis; assay: Synergistic antibacterial activity against Mycobacterium smegmatis mc2 155 assessed as fold reduction in MIC value at 8 ug/ml in presence of spectinomycin by checkerboard assay; assay type: functional; settings: dose 8 µg/ml
[11] = test system: Mycolicibacterium smegmatis; assay: Synergistic antibacterial activity against Mycobacterium smegmatis mc2 155 assessed as fold reduction in MIC value at 8 ug/ml in presence of clarithromycin by checkerboard assay; assay type: functional; settings: dose 8 µg/ml
[12] = test system: HEK293; assay: Cytotoxicity against human HEK293 cells assessed as reduction in cell viability at 200 uM incubated for 24 hrs by resazurin assay; assay type: toxicity, cell-based; settings: hek293, 24 h
In short: (§3)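 Resazurin viability assay in DMEM + 10% FBS, 1% penicillin/streptomycin, 37 °C, 5% CO₂. Seeding: HEK-293 and J774A.1 at 1×10^4 cells/mL, A549 at 5×10^3 cells/mL. After 24 h, compounds added (0.78-200 μM, 0.5% DMSO final). Resazurin added 24 h later, read after 6 h. 1% Triton X as positive control. Quadruplicate.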

[13] = test system: A549; assay: Cytotoxicity against human A549 cells assessed as reduction in cell viability at 50 to 200 uM incubated for 24 hrs by resazurin assay; assay type: toxicity, cell-based; settings: a549, 24 h, dose 50-200 µM; in short: as §3
[14] = test system: J774.A1; assay: Cytotoxicity against mouse J774.A1 cells assessed as reduction in cell viability at 100 uM incubated for 24 hrs by resazurin assay; assay type: toxicity, cell-based; settings: j774.a1, 24 h; in short: as §3
[15] = test system: J774.A1; assay: Cytotoxicity against mouse J774.A1 cells assessed as reduction in cell viability at 50 uM incubated for 24 hrs by resazurin assay; assay type: toxicity, cell-based; settings: j774.a1, 24 h; in short: as §3
[16] = test system: A549; assay: Cytotoxicity against human A549 cells assessed as reduction in cell viability at 100 to 200 uM incubated for 24 hrs by resazurin assay; assay type: toxicity, cell-based; settings: a549, 24 h, dose 100-200 µM; in short: as §3
[17] = test system: Mycolicibacterium smegmatis; assay: Synergistic antibacterial activity against Mycobacterium smegmatis mc2 155 assessed as fold reduction in MIC value at 8 ug/ml in presence of clofazimine by checkerboard assay; assay type: functional, organism-based; settings: dose 8.0 µg/ml
[18] = test system: Mycobacteroides abscessus; assay: Synergistic antibacterial activity against Mycobacterium abscessus ATCC 19977 assessed as reduction in bacterial growth presence of spectinomycin by checkerboard assay; assay type: functional, organism-based
In short: (§4)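 Checkerboard in 96-well plates. Antibiotic two-fold serially diluted along columns, haloperidol derivative two-fold along rows. Bacteria prepared as for the MIC determination. MICs alone and in combination used to calculate FICI. At least duplicate independent trials.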

[19] = test system: Mycobacteroides abscessus; assay: Synergistic antibacterial activity against Mycobacterium abscessus ATCC 19977 in presence of clarithromycin by checkerboard assay; assay type: functional, organism-based; in short: as §4
[20] = test system: Mycobacteroides abscessus; assay: Synergistic antibacterial activity against Mycobacterium abscessus ATCC 19977 in presence of clofazimine by checkerboard assay; assay type: functional, organism-based; in short: as §4
[21] = test system: Mycobacterium intracellulare; assay: Antibacterial activity against Mycobacterium intracellulare ATCC 13950 in presence of spectinomycin by checkerboard assay; assay type: functional, organism-based; in short: as §4
[22] = test system: Mycobacterium intracellulare; assay: Antibacterial activity against Mycobacterium intracellulare ATCC 13950 in presence of clarithromycin by checkerboard assay; assay type: functional, organism-based; in short: as §4
[23] = test system: Mycobacterium intracellulare; assay: Antibacterial activity against Mycobacterium intracellulare ATCC 13950 in presence of clofazimine by checkerboard assay; assay type: functional, organism-based; in short: as §4
[24] = test system: Mycobacterium avium; assay: Antibacterial activity against Mycobacterium avium ATCC 25921 in presence of spectinomycin by checkerboard assay; assay type: functional, organism-based; in short: as §4
[25] = test system: Mycobacterium avium; assay: Antibacterial activity against Mycobacterium avium ATCC 25921 in presence of clarithromycin by checkerboard assay; assay type: functional, organism-based; in short: as §4
[26] = test system: Mycobacterium avium; assay: Antibacterial activity against Mycobacterium avium ATCC 25921 in presence of clofazimine by checkerboard assay; assay type: functional, organism-based; in short: as §4
[27] = test system: Mycobacterium tuberculosis; assay: Synergistic antibacterial activity against Mycobacterium tuberculosis H37Ra ATCC NRS22 in presence of spectinomycin by checkerboard assay; assay type: functional, organism-based; in short: as §4
[28] = Metabolic stability in human liver microsomes at 2 to 4 uM incubated for 30 mins by LC-MS/MS analysis; assay type: ADME, Microsome; settings: dose 2-4 µM, read-out: Stability
[29] = Metabolic stability in mouse liver microsomes at 2 to 4 uM incubated for 30 mins by LC-MS/MS analysis; assay type: ADME, Microsome; settings: dose 2-4 µM, read-out: Stability

Row | SMILES | pIC50 [1] | MIC [2] | MIC [3] | MIC [5] | MIC [6] | MIC [7] | MIC [8] | MIC [9] | fold change (FC) [10] | fold change (FC) [11] | Activity [12] | Activity [14] | Activity [17] | Activity [18] | Activity [20] | Activity [21] | Activity [22] | Activity [23] | Activity [24] | Activity [25] | further results
1 | O=C(CCCN1CCC(O)(c2ccc(Cl)cc2)CC1)c1ccc(F)cc1 [HALOPERIDOL] | 6.41 | ≤ 1.25 µg/mL | 5 µg/mL | > 62.5 µM | > 62.5 µM | 62.5 µM (≈ 23.5 µg/mL) | 62.5 µM (≈ 23.5 µg/mL) | 31.3 µM (≈ 11.8 µg/mL) | 16 | 4 | Non-Toxic | Toxic |  |  |  |  |  |  |  |  | pKi [4]: 6.41; Activity [13]: 70%; Activity [15]: 100%
2 | O=C(CCCN1CCC(O)(c2ccc(Cl)cc2)CC1)c1ccc(Br)cc1 | < 3.70 | ≤ 1.25 µg/mL | > 10 µg/mL | > 62.5 µM | > 62.5 µM | > 62.5 µM | > 62.5 µM | 31.3 µM (≈ 13.7 µg/mL) |  |  | Non-Toxic | 100% |  |  |  |  |  |  |  |  | Activity [16]: 70%
3 | O=C(CCCN1CCC(O)(c2ccc(F)cc2)CC1)c1ccc(Cl)cc1 | 5.59 | ≤ 1.25 µg/mL | 10 µg/mL | > 62.5 µM | > 62.5 µM | > 62.5 µM | > 62.5 µM | > 62.5 µM | 16 | 4 |  |  | Active | Active | Active | Active | Active | Active | Active | Active | Activity [19]: Active; Activity [26]: Active; Activity [27]: Active
4 | O=C(CCCN1CCC(O)(c2ccc(Br)cc2)CC1)c1ccc(Cl)cc1 | 5.96 | ≤ 1.25 µg/mL | 10 µg/mL | 31.3 µM (≈ 13.7 µg/mL) | > 62.5 µM | 62.5 µM (≈ 27.3 µg/mL) | > 62.5 µM | 7.8 µM (≈ 3.41 µg/mL) | 16 | 4 |  |  | Active | Active | Active | Active | Active | Active | Active | Active | Activity [26]: Active; Activity [27]: Active; remaining at 0.5 h [28]: 36%; remaining at 0.5 h [29]: 83%
